Experiment [1] deals with OVSAHO. The experiment in a line: Cytotoxicity against human OVSAHO cells assessed as inhibition of cell growth incubated for 72 hrs by MTT assay. It is filed as functional, cell-based. A digest of the protocol:
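OVSAHO cells incubated 72 h with each EISA substrate across a concentration series; viability measured and IC50 derived.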

Experiment [2] is described as follows: Cytotoxicity against CHOK cells assessed as inhibition of cell growth incubated for 72 hrs by MTT assay. Type of experiment: functional, cell-based. Particulars: Cricetulus griseus. A digest of the protocol:
(§1)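 Cell viability after 72 h continuous exposure of each ovarian or CHO cell line to the substrate over a concentration series. IC50 is taken from the 72 h viability curves.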
(Tetrazolium dyes change colour on reduction, which living cells bring about.)

Experiment [3] in a line: Cytotoxicity against mouse GEMM 4306 cells assessed as inhibition of cell growth incubated for 72 hrs by MTT assay. It is filed as functional, cell-based. Particulars: GEMM 4306, 72 h. A digest of the protocol: as §1
The nature of experiment [4]: Cytotoxicity against human A2780-Res cells assessed as inhibition of cell growth incubated for 72 hrs by MTT assay. It is filed as functional, cell-based. A digest of the protocol:
as §1

The subject of experiment [5] is OVSAHO. Put plainly: Cytotoxicity against human OVSAHO cells assessed as cell viability at 20 uM incubated for 24 hrs in presence of doxorubicin by MTT assay (reference value: 120%). As to conditions: read-out: Activity. It is filed as functional.
Experiment [6] deals with OVSAHO. Put plainly: Cytotoxicity against human OVSAHO cells assessed as enhancement in cell growth inhibition at 20 uM incubated for 24 hrs in presence of 1.25 to 2.5 uM cisplatin by MTT assay. Type of experiment: functional, cell-based. A digest of the protocol:
(§2)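 OVSAHO cells are co-treated for 24 h with the EISA substrate at a fixed 20 μM plus the partner drug over its concentration range. Viability is compared with substrate alone and drug alone. Significance is given as p thresholds (ns, *, **, ***).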

In experiment [7] the test system is OVSAHO. The experiment in a line: Cytotoxicity against human OVSAHO cells assessed as enhancement in cell growth inhibition at 20 uM incubated for 24 hrs in presence of 1.25 to 5 uM 3-((4-(tert-butyl)phenyl)sulfonyl)acrylonitrile by MTT assay. Type of experiment: functional, cell-based. A digest of the protocol: as §2
Experiment [8] concerns OVSAHO. Put plainly: Cytotoxicity against human OVSAHO cells assessed as enhancement in cell growth inhibition at 20 uM incubated for 24 hrs in presence of 50 to 200 nM methyl (5R,7R,8S)-7-hydroxy-8-methyl-15-oxo-5,6,7,8,14,15-hexahydro-13H-16-oxa-4b,8a,14-triaza-5,8-methanodibenzo[b,h]cycloocta[jkl]cyclopenta[e]-as-indacene-7-carboxylate by MTT assay. It is filed as functional, cell-based. A digest of the protocol:
as §2

For experiment [9], the system named is OVSAHO. The experiment in a line: Cytotoxicity against human OVSAHO cells assessed as enhancement in cell growth inhibition at 20 uM incubated for 24 hrs in presence of 2.5 to 10 uM paclitaxel by MTT assay. Type of experiment: functional, cell-based. A digest of the protocol:
as §2

Experiment [10] has as its system OVSAHO. The experiment in a line: Cytotoxicity against human OVSAHO cells assessed as enhancement in cell growth inhibition at 20 uM incubated for 24 hrs in presence of 0.5 to 2 uM 2-((4-(cyclopropanecarbonyl)piperazin-1-yl)methyl)benzo[d]isothiazol-3(2H)-one by MTT assay. It is filed as functional, cell-based. A digest of the protocol: as §2
Experiment [11] concerns OVSAHO. The experiment in a line: Cytotoxicity against human OVSAHO cells assessed as enhancement in cell growth inhibition at 20 uM incubated for 24 hrs in presence of 1 to 20 uM ethyl (2-((cyanocarbonyl)(2,4-dimethoxyphenyl)amino)-2-(thiophen-2-yl)acetyl)glycinate by MTT assay. It is filed as functional, cell-based. A digest of the protocol: as §2
Experiment [12] concerns OVSAHO. The experiment in a line: Cytotoxicity against human OVSAHO cells assessed as enhancement in cell growth inhibition at 20 uM incubated for 24 hrs in presence of 25 to 50 uM talazoparib by MTT assay. Type of experiment: functional, cell-based. A digest of the protocol: as §2
Experiment [13] deals with OVSAHO. Put plainly: Cytotoxicity against human OVSAHO cells assessed as enhancement in cell growth inhibition at 20 uM incubated for 24 hrs in presence of 25 to 50 uM Bortezomib by MTT assay. Type of experiment: functional, cell-based. A digest of the protocol: as §2
The test system of experiment [14] is OVSAHO. Put plainly: Cytotoxicity against human OVSAHO cells assessed as enhancement in cell growth inhibition at <5 uM incubated for 24 to 72 hrs in presence of doxorubicin by MTT assay. It is filed as functional, cell-based. As to conditions: time 24-72 hrs. A digest of the protocol: (§3)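 OVSAHO cells are exposed to a series of substrate concentrations combined with doxorubicin, alongside each agent alone. Viability is read at 24 h, 48 h and 72 h. Single-agent doxorubicin was also run at 1.25, 2.5 and 5 μM. Significance is given as p thresholds.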

Experiment [15] relates to OVSAHO. Put plainly: Cytotoxicity against human OVSAHO cells assessed as enhancement in cell growth inhibition at 10 to 20 uM incubated for 24 to 72 hrs in presence of doxorubicin by MTT assay. Particulars: dose 10-20 µM, time 24-72 hrs. Type of experiment: functional, cell-based. A digest of the protocol: as §3
The test system of experiment [16] is OVSAHO. The experiment in a line: Cytotoxicity against human OVSAHO cells assessed as inhibition of cell growth at 1.25 to 5 uM incubated for 24 hrs by MTT assay relative to control. Particulars: dose 1.25-5 µM. Type of experiment: functional. Set-up: scale not given: the % may be the effect or the level left. A digest of the protocol: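 OVSAHO cells treated with doxorubicin alone at 1.25, 2.5 and 5 μM for 24 h; cell viability measured.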

Molecules are shown by their SMILES. Active and inactive are the calls of the source. Square brackets hold non-standard residues; d marks the D form. Peptide text beside a SMILES is read from it. * marks the point of attachment. d(pY) = N[C@H](Cc1ccc(OP(=O)(O)O)cc1)C(=O)O; Acetyl(2-naphthyl) = O=C(Cc1ccc2ccccc2c1)*

`COC(=O)CC[C@@H](NC(=O)[C@@H](Cc1ccc(OP(=O)(O)O)cc1)NC(=O)[C@@H](Cc1ccccc1)NC(=O)[C@@H](Cc1ccccc1)NC(=O)[C@@H](CC(C)C)NC(=O)Cc1ccc2ccccc2c1)C(=O)OC`: in the experiment on OVSAHO [1], the IC50 (in general, the concentration that inhibits the measured activity by half) was more than 200 µM.

Take `COC(=O)CC[C@@H](NC(=O)[C@@H](Cc1ccc(OP(=O)(O)O)cc1)NC(=O)[C@@H](Cc1ccccc1)NC(=O)[C@@H](Cc1ccccc1)NC(=O)[C@H](CC(C)C)NC(=O)Cc1ccc2ccccc2c1)C(=O)OC`: the concentration for half-maximal inhibition (IC50) with OVSAHO [1] came out at 46.9 µM.

In the case of `COC(=O)CC[C@@H](NC(=O)[C@@H](Cc1ccc(OP(=O)(O)O)cc1)NC(=O)[C@@H](Cc1ccccc1)NC(=O)[C@@H](Cc1ccccc1)NC(=O)[C@@H](Cc1ccccc1)NC(=O)Cc1ccc2ccccc2c1)C(=O)OC`, in the experiment with OVSAHO [1], the half-maximal inhibitory concentration (IC50) is more than 200 µM.

For `COC(=O)CC[C@@H](NC(=O)[C@@H](Cc1ccc(OP(=O)(O)O)cc1)NC(=O)[C@H](CC(C)C)NC(=O)[C@@H](Cc1ccccc1)NC(=O)[C@@H](Cc1ccccc1)NC(=O)Cc1ccc2ccccc2c1)C(=O)OC`, the IC50 in the experiment on OVSAHO [1] is 70.5 µM.

For the molecule `COC(=O)CC[C@@H](NC(=O)[C@@H](Cc1ccc(OP(=O)(O)O)cc1)NC(=O)[C@@H](Cc1ccccc1)NC(=O)[C@@H](Cc1ccccc1)NC(=O)Cc1ccc2ccccc2c1)C(=O)OC` ({Acetyl(2-naphthyl)}-[dF][dF][d(pY)][dE](OMe)-OMe), the IC50 in experiment [2], in [3] and in experiment [4] was more than 200 µM in each case. Also, in the experiment with OVSAHO [5], the viability at 20 µM amounted to 20%. The outcome with OVSAHO [6], in the experiment on OVSAHO [7], in the experiment with OVSAHO [8] and with OVSAHO [15] was Active. The outcome with OVSAHO [9], in the experiment with OVSAHO [10], in the experiment with OVSAHO [11], in the experiment with OVSAHO [12], in the experiment on OVSAHO [13] and with OVSAHO [14] was inactive.

With `COc1cccc2c1C(=O)c1c(O)c3c(c(O)c1C2=O)C[C@@](O)(C(=O)CO)C[C@@H]3O[C@H]1C[C@H](N)[C@H](O)[C@H](C)O1` [DOXORUBICIN], in the experiment on OVSAHO [16], the Activity was approximately 75%.

The values are drawn from ChEMBL document CHEMBL5331146, “Evaluating Alkaline Phosphatase-Instructed Self-Assembly of d-Peptides for Selectively Inhibiting Ovarian Cancer Cells” (J Med Chem, 2023).
